Measured values: ChEMBL document CHEMBL2046337, “Inhibitors for Bacterial Cell-Wall Recycling” (ACS Med Chem Lett, 2012)
Values belong to the molecule of their own block, whether it stands above or below them. Activity calls are given as the source filed them. No cut-off for these calls is given here.

Key:
[1] = target: T1, Membrane-bound lytic murein transglycosylase B (Escherichia coli (strain K12), UniProt P41052); test: Binding affinity to Escherichia coli K12 MG1655 His6x-tagged MltB lytic transglycosylase assessed as intrinsic fluorescence of tryptophan and/or tyrosine residues of enzyme; set-up: species or system Escherichia coli K-12
T1 sequence (P41052 whole entry): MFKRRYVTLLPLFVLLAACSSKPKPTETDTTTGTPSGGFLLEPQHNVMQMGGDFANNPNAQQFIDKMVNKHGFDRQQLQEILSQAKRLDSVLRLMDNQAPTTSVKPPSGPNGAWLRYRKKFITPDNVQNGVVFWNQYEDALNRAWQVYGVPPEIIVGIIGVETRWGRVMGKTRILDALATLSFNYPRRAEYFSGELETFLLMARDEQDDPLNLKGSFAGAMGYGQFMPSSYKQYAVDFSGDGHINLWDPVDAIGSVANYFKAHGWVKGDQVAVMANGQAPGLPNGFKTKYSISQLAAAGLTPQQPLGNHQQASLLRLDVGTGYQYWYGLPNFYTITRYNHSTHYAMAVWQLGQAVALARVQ
How it was run: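 MltB at 0.25 μM in 50 mM HEPES pH 7.6, 0.20 M NaCl, Brij-35, titrated with aliquots of 42 mM aqueous compound stock; equilibrated at 25 °C with stirring after each addition. Emission read at 334.06 nm (excitation 280 nm, scan 290-450 nm), corrected for dilution. Kd from fit to one-site saturation model, with or without a non-specific binding term.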

Beta-hexosaminidase = Beta-hexosaminidase (Pseudomonas aeruginosa (strain ATCC 15692 / PAO1 / 1C / PRS 101 / LMG12228), UniProt Q9HZK0); test: Competitive inhibition of Pseudomonas aeruginosa PAO1 NagZ using PNP-GlcNAc as substrate assessed as release of 4-nitrophenolate ion after 4 mins by spectrophotometric analysis
How it was run: (§1)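 His-tagged NagZ, purified by Ni-affinity, at 40 nM in PBS pH 7.4 (500 µL reaction). Substrate was PNP-GlcNAc at 0.1–1 mM. 4-Nitrophenolate release was followed at 400 nm for 4 min at 25 °C, in triplicate.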

[2] = target: Beta-hexosaminidase (Pseudomonas aeruginosa (strain ATCC 15692 / PAO1 / 1C / PRS 101 / LMG12228)) (UniProt Q9HZK0); test: Inhibition of Pseudomonas aeruginosa PAO1 NagZ using PNP-GlcNAc as substrate assessed as release of 4-nitrophenolate ion after 4 mins by spectrophotometric analysis; how it was run: as §1
[3] = Activity at NagZ expressed in Escherichia coli BL21 DE3 after 35 mins by HPLC analysis
[4] = Ratio of Kcat to Km for NagZ expressed in Escherichia coli BL21 DE3 after 35 mins by HPLC analysis
[5] = substrate: CO[C@@H]1O[C@H](CO)[C@@H](O[C@@H]2O[C@H](CO)[C@@H](O)[C@H](O)[C@H]2NC(C)=O)[C@H](O[C@H](C)C(=O)N[C@@H](C)C(=O)N[C@H](CCC(=O)N[C@@H](CCC[C@@H](N)C(=O)O)C(=O)N[C@H](C)C(=O)N[C@H](C)C(=O)O)C(=O)O)[C@H]1NC(C)=O; test: Activity at Pseudomonas aeruginosa PAO1 NagZ after 35 mins by HPLC analysis
How it was run: (§2)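 His-tagged NagZ (pET28a, expressed in E. coli BL21 star (DE3), Ni-affinity purified) at 40 nM in PBS pH 7.4. Substrate was GlcNAc-anhMurNAc-pentapeptide or GlcNAc-MurNAc-pentapeptide at 0.15–0.9 mM, 25 °C, 35 min. Reactions were stopped with two volumes of 0.075% TFA. Substrate and product were quantified by C18 reversed-phase HPLC against an internal standard (Nα,Nε-diacetyl-L-Lys-D-Ala-D-Ala).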

[6] = substrate: CO[C@@H]1O[C@H](CO)[C@@H](O[C@@H]2O[C@H](CO)[C@@H](O)[C@H](O)[C@H]2NC(C)=O)[C@H](O[C@H](C)C(=O)N[C@@H](C)C(=O)N[C@H](CCC(=O)N[C@@H](CCC[C@@H](N)C(=O)O)C(=O)N[C@H](C)C(=O)N[C@H](C)C(=O)O)C(=O)O)[C@H]1NC(C)=O; test: Ratio of Kcat to Km for Pseudomonas aeruginosa PAO1 NagZ after 35 mins by HPLC analysis; how it was run: as §2

Molecule: CC(=O)N[C@H]1CN[C@H](CO)[C@@H](O)[C@@H]1O[C@H](C)C(=O)O
- Kd [1]: 1000 µM
- Ki (Beta-hexosaminidase): 51 µM
- inhibition [2]: Active

Molecule: CC(=O)N[C@H]1CN[C@H](CO)[C@@H](O)[C@@H]1O[C@H](C)C(=O)N[C@@H](C)C(=O)N[C@H](CCC(=O)O)C(=O)O
- Kd [1]: 1010 µM
- Ki (Beta-hexosaminidase): 33 µM
- inhibition [2]: Active

Molecule: CC(=O)N[C@H]1CN[C@H](CO)[C@@H](O)[C@@H]1O
- Kd [1]: 174 µM
- Ki (Beta-hexosaminidase): 0.3 µM

- Km [3]: 104 µM
- kcat [3]: 6.6 s⁻¹
- kcat/Km [4]: 6.3 ×10⁴ /M/s
Molecule: CC(=O)N[C@H]1[C@H](O[C@H]2[C@H](O[C@H](C)C(=O)N[C@@H](C)C(=O)N[C@H](CCC(=O)N[C@@H](CCC[C@@H](N)C(=O)O)C(=O)N[C@H](C)C(=O)N[C@H](C)C(=O)O)C(=O)O)[C@@H](NC(C)=O)[C@@H]3OC[C@H]2O3)O[C@H](CO)[C@@H](O)[C@@H]1O

Molecule: CC(=O)N[C@H]1CN[C@H](CO)[C@@H](O)[C@@H]1O[C@H](C)C(=O)N[C@@H](C)C(=O)O
- Kd [1]: 189 µM
- Ki (Beta-hexosaminidase): 35 µM
- inhibition [2]: Active

B1: Beta-hexosaminidase (Pseudomonas aeruginosa (strain ATCC 15692 / PAO1 / 1C / PRS 101 / LMG12228)), Q9HZK0 (protein)
chain: MQGSLMLDIGGTWLTAEDRQILRHPEVGGLIIFARNIEHPAQVRELCAAIRAIRPDLLLAVDQEGGRVQRLRQGFVRLPAMRAIADNPNAEELAEHCGWLMATEVQAVGLDLSFAPVLDLDHQRSAVVGSRAFEGDPERAALLAGAFIRGMHAAGMAATGKHFPGHGWAEADSHVAIPEDARSLEEIRRSDLVPFARLAGQLDALMPAHVIYPQVDPQPAGFSRRWLQEILRGELKFDGVIFSDDLSMAGAHVVGDAASRIEAALAAGCDMGLVCNDRASAELALAALQRLKVTPPSRLQRMRGKGYANTDYRQQPRWLEALSALRAAQLID
- Km [5]: 165 µM
- kcat [5]: 0.77 s⁻¹
- kcat/Km [6]: 0.5 ×10⁴ /M/s
